Assay outcomes deposited in PubChem BioAssay by Johns Hopkins Ion Channel Center.
TRPC4 agonist: activators of mouse TRPC4 channel, primary screen, Fluo4 calcium, HEK293 TRPC4beta/mu-opioid cells; Short transient receptor potential channel 4 (Mus musculus), Q9QUQ5; Fluo4 calcium fluorescence; active compounds read high; B-score at 10 µM; 0.49% of 310,000 active; AID 2237, 2010;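 active = B-score above 5 SD of library B-scores, and initial fluorescence ratio not above library mean plus 5 SD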;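 also: positive B-score marks a calcium rise read as TRPC4 activation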
Target sequence (Q9QUQ5 whole entry, looked up): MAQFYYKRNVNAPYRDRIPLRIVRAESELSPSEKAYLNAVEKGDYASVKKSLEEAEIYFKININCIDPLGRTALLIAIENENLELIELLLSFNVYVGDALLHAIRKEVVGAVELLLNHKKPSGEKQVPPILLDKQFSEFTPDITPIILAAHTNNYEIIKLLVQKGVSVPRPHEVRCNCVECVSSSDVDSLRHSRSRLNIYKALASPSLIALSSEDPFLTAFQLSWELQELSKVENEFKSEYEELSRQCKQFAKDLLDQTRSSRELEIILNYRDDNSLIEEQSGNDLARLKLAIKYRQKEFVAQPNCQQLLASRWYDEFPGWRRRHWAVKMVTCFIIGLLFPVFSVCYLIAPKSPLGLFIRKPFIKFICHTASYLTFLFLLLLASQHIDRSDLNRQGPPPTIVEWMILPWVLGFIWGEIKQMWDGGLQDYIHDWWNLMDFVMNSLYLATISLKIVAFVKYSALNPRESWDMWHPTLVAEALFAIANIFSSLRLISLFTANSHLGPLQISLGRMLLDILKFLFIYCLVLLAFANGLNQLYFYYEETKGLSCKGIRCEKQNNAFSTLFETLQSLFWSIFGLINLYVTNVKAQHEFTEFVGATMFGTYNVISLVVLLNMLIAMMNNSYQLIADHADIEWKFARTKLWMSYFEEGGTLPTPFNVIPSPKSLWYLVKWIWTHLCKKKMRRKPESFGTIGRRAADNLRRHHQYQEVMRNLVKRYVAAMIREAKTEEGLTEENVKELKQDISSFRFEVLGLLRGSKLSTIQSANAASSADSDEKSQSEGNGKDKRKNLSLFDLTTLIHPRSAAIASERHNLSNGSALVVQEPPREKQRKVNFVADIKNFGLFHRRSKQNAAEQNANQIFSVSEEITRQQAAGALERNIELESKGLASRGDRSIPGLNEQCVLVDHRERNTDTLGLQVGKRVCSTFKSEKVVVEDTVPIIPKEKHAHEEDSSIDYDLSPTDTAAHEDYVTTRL
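Assay system: HEK293 stable line with TRPC4beta plus mu-opioid receptor; schedule: 45 min room-temperature Fluo4 loading, 110 s read; technique: kinetic Fluo4 calcium fluorescence; evaluation: integrated baseline-normalised fluorescence ratio, converted to per-well B score; controls: buffer (low) and maximal DAMGO (high)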
TRPC6 act: mouse TRPC6 channel activators, primary screen, cell-based, HEK293, membrane potential dye; AID 2550, 2010; B-score at 10 µM; HEK293-TRPC6 membrane potential dye fluorescence; active compounds read high; 0.13% of 310,000 active;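 active = B-score of the integrated fluorescence ratio above library mean plus 3 SD, and starting fluorescence ratio within library mean plus 5 SD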;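 also: higher score means more depolarization so channel activation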
TRPC4 potent: positive allosteric modulators of TRPC4, primary screen, cell-based, mouse TRPC4beta, HEK293 mu-opioid, Fluo-4 calcium. AID 2227, 2009. B-score at 10 µM. Short transient receptor potential channel 4 (Mus musculus), Q9QUQ5. 0.42% of 310,000 active. DAMGO EC20, Fluo-4 Ca2+ flux; active compounds read high;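 active = B-score of calcium response area above 5 SD of library B-scores, with initial fluorescence ratio within 5 SD of library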;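 also: B-score of integrated fluorescence ratio over time as area under calcium response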
TRPC4 block: inhibitors of mouse TRPC4 channel, primary screen, Fluo4 calcium, HEK293 TRPC4beta/mu-opioid cells | Short transient receptor potential channel 4 (Mus musculus), Q9QUQ5 | DAMGO-evoked Fluo4 calcium flux; active compounds read low | B-score at 10 µM | 0.39% of 300,000 active;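 active = B-score over 3 SD under the library average, no early fluorescence shift, positive overall ratio signal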
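Signal: kinetic Fluo4 fluorescence imaging of calcium influx. Material: stable TRPC4beta/mu-opioid receptor HEK293 cells. Probe or stimulus: DAMGO in two steps, submaximal then maximal.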
TRPC6 inhibitor: mouse TRPC6 channel inhibitors, primary screen, cell-based, HEK293, membrane potential dye. 1.1% of 310,000 active. AID 2553, 2010. ACh-evoked depolarization; active compounds read low. B-score at 10 µM. Short transient receptor potential channel 6 (Mus musculus), Q61143;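 active = B-score under library mean minus 3 SD, initial fluorescence not abnormally high, positive integrated signal ratio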;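 also: B-score derived from integrated fluorescence ratio over the kinetic read; more negative B-score means stronger inhibition of depolarization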
TRPC4 sel inh 2: second selectivity test of TRPC6 inhibitors: effect on mouse TRPC4. AID 2776. 42% of 920 active. HEK293 TRPC4/MOR, membrane potential dye fluorescence; channel activated by saturating DAMGO dose. shares compounds with TRPC6 inhibitor. inhibition, % at 10 µM;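 active = compounds whose fluorescence signal differed from control wells by over 3 SD, either direction, in both duplicate plates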
TRPC4 spec: mouse TRPC4 modulation by TRPC6 hits, confirmation, selectivity assay for TRPC6 inhibitor project, cell-based, HEK293 TRPC4/mu-opioid, membrane potential dye. shares compounds with TRPC6 inhibitor. membrane potential fluorescence. activity change, negative = inhibition, % at 10 µM. 61% of 920 active;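 active = rise or fall in signal beyond 3 SD of buffer-only wells in both replicate plates, either sign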;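 also: integrated kinetic ratio of fluorescence range over baseline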
HEK293 MPD ctr 2-1: nonspecific membrane potential effects, parental HEK293, confirmation, counter-screen for TRPC6 inhibitor project, cell-based, second counter screen; signal change vs control, % at 10 µM; parental HEK293 membrane potential dye fluorescence; maximal acetylcholine challenge after compound addition; AID 2779, 2010; 31% of 920 active; shares compounds with TRPC6 inhibitor;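 active = membrane potential signal moving either way by over 3 SD of the maximum-effect control, in both duplicate plates, meaning non-specific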
HEK293 MPD ctr-1: membrane potential modulation in parental HEK293, confirmation, counter-screen for TRPC6 inhibitor project, cell-based | shares compounds with TRPC6 inhibitor | parental HEK293 membrane potential dye fluorescence | membrane potential signal change, % at 10 µM | 60% of 920 active | AID 2780, 2010;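 active = membrane potential signal shifting up or down by more than 3 SD of buffer-only wells, on both duplicate plates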
HEK293 MPD ctr-2: parental HEK293 membrane potential modulation, confirmation, counter-screen for TRPC6 modulator project, cell-based | shares compounds with TRPC6 inhibitor | membrane potential signal change, % at 10 µM | membrane potential dye fluorescence | 51% of 2,400 active | AID 488924, 2010;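 active = membrane potential signal moves up or down beyond 5 SD from buffer-only wells, on both duplicate plates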
HEK293 MPD ctr 2-2: parental HEK293 nonspecific activity of TRPC6 modulators, second screen | shares compounds with TRPC6 inhibitor | membrane potential dye fluorescence; after compound, maximal acetylcholine stimulation | inhibition, % at 10 µM | 14% of 2,400 active | AID 488926;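 active = membrane potential signal drops by more than 5 SD from the mean control signal, in both duplicate plates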;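 also: plate controls were acetylcholine ECmax control wells for no effect and buffer only wells for full effect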
TRPC4/MOR mod: TRPC4 modulation by TRPC6 hit compounds, confirmation, selectivity assay for TRPC6 modulator project, cell-based, HEK293 TRPC4/mu-opioid, membrane potential dye, mouse | membrane potential fluorescence | shares compounds with TRPC6 inhibitor | 69% of 2,400 active | percent change from control (negative = decrease, positive = increase), % at 10 µM;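 active = membrane potential signal moved up or down beyond 5 SD of buffer control wells, in both duplicate plates, actives on both sides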;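 also: plate controls were assay buffer wells for no effect and DAMGO maximal-effect wells for full effect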
TRPC4/MOR inh 2: mouse TRPC4 off-target activity of TRPC6 modulators, second screen | inhibition, % at 10 µM | 55% of 2,400 active | shares compounds with TRPC6 inhibitor | HEK293 TRPC4/mu-opioid, membrane potential dye fluorescence; stimulated with maximal-effect DAMGO | AID 488928;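 active = drop in membrane potential signal beyond 5 SD of the control wells in both duplicate plates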;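 also: TRPC4 counter screen for TRPC6 hits run under conditions tuned for TRPC6 not TRPC4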
TRPC6 block conf: mouse TRPC6 channel inhibitors, confirmation, HEK293 cells, membrane potential dye, duplicate; 43% of 3,300 active; ACh-evoked depolarization; inhibition, % at 10 µM; shares compounds with TRPC6 inhibitor;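 active = fluorescence ratio falls more than 5 SD below the full-stimulation control mean, in both duplicate runs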;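 also: integrated fluorescence ratio of peak minus minimum over baseline after agonist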
TRPC6 act confirm: mouse TRPC6 channel activators, confirmation, HEK293 cells, membrane potential dye, duplicate. shares compounds with TRPC6 inhibitor. HEK293-TRPC6 membrane potential dye fluorescence, FDSS. activation, % at 10 µM. 11% of 2,800 active. AID 488961, 2010;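 active = ratio signal rise beyond 5 SD above unstimulated control wells' mean, seen in both duplicate runs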;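 also: plate controls were buffer EC0 wells for no effect and acetylcholine ECmax response for full effect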
* = called active by the depositor. In the library only some 2.3% were active in any assay of this set; here they are far more common.

Screening Cc1ccc(O)c(Nc2c3ccccc3nc3ccccc23)c1 returned TRPC4 agonist inactive, TRPC6 act inactive, TRPC4 potent inactive, TRPC4 block inactive, TRPC6 inhibitor -5.6*, HEK293 MPD ctr-2 -92%*, HEK293 MPD ctr 2-2 inactive, TRPC4/MOR mod -18%*, TRPC4/MOR inh 2 60%*, TRPC6 block conf inactive and TRPC6 act confirm inactive.
Screening COc1ccccc1/C=C/C=N/n1c(C)nnc1C returned TRPC4 agonist inactive, TRPC6 act inactive, TRPC4 potent inactive, TRPC4 block inactive and TRPC6 inhibitor inactive.
For O=C(Cc1ccccc1)NC(NC(=O)Cc1ccccc1)c1cccc([N+](=O)[O-])c1 the results were TRPC4 agonist inactive, TRPC6 act inactive, TRPC4 potent inactive, TRPC4 block inactive and TRPC6 inhibitor inactive.
For CCN(CC(=O)NCCCn1ccnc1)S(=O)(=O)c1ccc(C)cc1 the results were TRPC4 agonist inactive, TRPC6 act inactive, TRPC4 potent inactive, TRPC4 block inactive and TRPC6 inhibitor inactive.
`CN(C(=O)c1nn(C)c2c1CS(=O)(=O)c1ccccc1-2)c1cccc(Cl)c1` gave TRPC4 agonist inactive, TRPC6 act inactive, TRPC4 potent inactive, TRPC4 block inactive, TRPC6 inhibitor -5.6*, HEK293 MPD ctr-2 98%*, HEK293 MPD ctr 2-2 inactive, TRPC4/MOR mod 21%*, TRPC4/MOR inh 2 inactive and TRPC6 block conf 50%*.
Screening Cc1ccc(C(=O)NC(=S)Nc2ccc(CN3CCCCC3)cc2)c(C)c1 returned TRPC4 agonist inactive, TRPC6 act inactive, TRPC4 potent inactive, TRPC4 block inactive, TRPC6 inhibitor -6.3*, HEK293 MPD ctr-2 inactive, HEK293 MPD ctr 2-2 inactive, TRPC4/MOR mod inactive, TRPC4/MOR inh 2 68%* and TRPC6 block conf 40%*.
For CN1CCCC1CCNc1ccc2sc3ccccc3c(=O)c2c1 (centres undefined) the results were TRPC4 agonist 75*, TRPC6 act 30*, TRPC4 potent inactive, TRPC4 block inactive, TRPC6 inhibitor -6.3*, HEK293 MPD ctr-2 794%*, HEK293 MPD ctr 2-2 inactive, TRPC4/MOR mod 148%*, TRPC4/MOR inh 2 67%*, TRPC6 block conf inactive and TRPC6 act confirm 318%*.
For CC1CN(c2nn3c(=O)c4ccccc4nc3c3ccccc23)CC(C)O1 (centres undefined) the results were TRPC4 agonist inactive, TRPC6 act inactive, TRPC4 potent inactive, TRPC4 block inactive and TRPC6 inhibitor inactive.
Screening CCOC(=O)c1cnc(SCC(=O)N2CCOCC2)nc1N returned TRPC4 agonist inactive, TRPC6 act inactive, TRPC4 potent inactive, TRPC4 block inactive and TRPC6 inhibitor inactive.
CCOC(=O)C1(C)/C(=N/Nc2ccccc2Cl)C(=O)C(=O)N1c1ccccc1 (centres undefined) was read as TRPC4 agonist inactive, TRPC6 act inactive, TRPC4 potent inactive, TRPC4 block inactive, TRPC6 inhibitor -5.1*, HEK293 MPD ctr-2 -76%*, HEK293 MPD ctr 2-2 inactive, TRPC4/MOR mod -21%*, TRPC4/MOR inh 2 48%*, TRPC6 block conf inactive and TRPC6 act confirm inactive.
For CN(C)c1ccc(N=Nc2cccc3ccoc23)cc1 the results were TRPC4 agonist inactive, TRPC6 act inactive, TRPC4 potent inactive, TRPC4 block inactive, TRPC6 inhibitor -5.8*, HEK293 MPD ctr-2 inactive, HEK293 MPD ctr 2-2 inactive, TRPC4/MOR mod inactive, TRPC4/MOR inh 2 41%*, TRPC6 block conf inactive and TRPC6 act confirm inactive.
`CCCCOc1ccc(S(=O)(=O)NNC(=O)c2cc3ccccc3o2)cc1` gave TRPC4 agonist inactive, TRPC6 act inactive, TRPC4 potent inactive, TRPC4 block inactive, TRPC6 inhibitor -5.2*, HEK293 MPD ctr-2 inactive, HEK293 MPD ctr 2-2 inactive, TRPC4/MOR mod inactive, TRPC4/MOR inh 2 inactive, TRPC6 block conf inactive and TRPC6 act confirm inactive.
S=c1[nH]nc(-c2ccccc2Cl)n1/N=C/C=C/c1ccco1 was read as TRPC4 agonist inactive, TRPC6 act inactive, TRPC4 potent inactive, TRPC4 block inactive, TRPC6 inhibitor -6*, HEK293 MPD ctr-2 inactive, HEK293 MPD ctr 2-2 inactive, TRPC4/MOR mod inactive, TRPC4/MOR inh 2 inactive, TRPC6 block conf 44%* and TRPC6 act confirm inactive.
